Measurements: ChEMBL document CHEMBL6092210, “Synthesis, in vitro and in vivo biological evaluation of novel dual compounds targeting both acetylcholinesterase and serotonergic 5-HT4 receptors with potential interest in the treatment of Alzheimer's disease” (Eur J Med Chem, 2024)
pIC50: −log10 of the molar value.

Columns and labels:
Cytochrome P450 1A2 = molecular target: T1, Cytochrome P450 1A2 (Homo sapiens, UniProt P05177); assay: Inhibition of CYP1A2 in human liver microsomes using phenacetin as substrate; format: ADME, Microsome
T1 sequence (P05177 whole entry): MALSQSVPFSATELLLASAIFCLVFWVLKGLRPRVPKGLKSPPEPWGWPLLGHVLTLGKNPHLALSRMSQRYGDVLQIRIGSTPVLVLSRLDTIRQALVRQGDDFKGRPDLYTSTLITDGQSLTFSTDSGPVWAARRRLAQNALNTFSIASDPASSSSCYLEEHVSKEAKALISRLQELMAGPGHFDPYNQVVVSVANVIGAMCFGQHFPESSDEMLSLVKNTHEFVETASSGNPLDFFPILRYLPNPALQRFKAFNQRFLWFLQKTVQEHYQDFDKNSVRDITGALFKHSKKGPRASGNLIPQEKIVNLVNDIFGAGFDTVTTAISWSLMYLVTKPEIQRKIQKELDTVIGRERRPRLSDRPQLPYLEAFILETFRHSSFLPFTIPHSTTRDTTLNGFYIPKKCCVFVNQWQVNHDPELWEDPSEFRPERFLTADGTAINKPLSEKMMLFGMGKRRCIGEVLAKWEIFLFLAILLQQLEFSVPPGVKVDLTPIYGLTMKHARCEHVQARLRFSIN
Procedure, shortened: (§1)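 Human liver microsomes with a cocktail of CYP-specific probe substrates; metabolite formation monitored for each probe reaction. Test compound (fumarate) at 0.01, 0.1, 1, 10 and 100 μM. Control inhibitors run at a single concentration for each probe reaction. IC50 estimated.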

[1] = Drug metabolism in human liver microsome measured at 20 mins by UPLC/QE-orbitrap-MS method; format: ADME; conditions: microsomes
Procedure, shortened: (§2)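 Test compound as fumarate salt incubated with human, dog, mouse or rat liver microsomes over 0–60 min. Parent remaining measured by UPLC/QE-orbitrap-MS as relative LC/MS peak area (% of 0 min), n = 1.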

Cytochrome P450 3A4 [2] = molecular target: T2, Cytochrome P450 3A4 (Homo sapiens, UniProt P08684); assay: Inhibition of CYP3A4 in human liver microsomes using Midazolam as substrate; format: ADME, Microsome; procedure, shortened: as §1
T2 sequence (P08684 whole entry): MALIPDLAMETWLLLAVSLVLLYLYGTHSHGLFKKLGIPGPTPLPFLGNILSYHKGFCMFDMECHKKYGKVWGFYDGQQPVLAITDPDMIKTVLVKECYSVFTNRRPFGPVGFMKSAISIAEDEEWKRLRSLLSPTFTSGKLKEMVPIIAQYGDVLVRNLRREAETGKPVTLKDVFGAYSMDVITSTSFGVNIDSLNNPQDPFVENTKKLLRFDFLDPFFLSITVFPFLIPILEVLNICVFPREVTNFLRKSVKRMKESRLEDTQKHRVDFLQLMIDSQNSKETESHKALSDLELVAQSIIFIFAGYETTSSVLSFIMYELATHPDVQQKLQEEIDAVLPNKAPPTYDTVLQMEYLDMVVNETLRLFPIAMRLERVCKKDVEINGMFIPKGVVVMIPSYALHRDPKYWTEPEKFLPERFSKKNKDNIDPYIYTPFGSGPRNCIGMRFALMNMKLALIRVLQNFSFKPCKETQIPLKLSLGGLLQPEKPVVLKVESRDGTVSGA

Cytochrome P450 2B6 = molecular target: T3, Cytochrome P450 2B6 (Homo sapiens, UniProt P20813); assay: Inhibition of CYP2B6 in human liver microsomes using bupropion as substrate; format: ADME, Microsome; procedure, shortened: as §1
T3 sequence (P20813 whole entry): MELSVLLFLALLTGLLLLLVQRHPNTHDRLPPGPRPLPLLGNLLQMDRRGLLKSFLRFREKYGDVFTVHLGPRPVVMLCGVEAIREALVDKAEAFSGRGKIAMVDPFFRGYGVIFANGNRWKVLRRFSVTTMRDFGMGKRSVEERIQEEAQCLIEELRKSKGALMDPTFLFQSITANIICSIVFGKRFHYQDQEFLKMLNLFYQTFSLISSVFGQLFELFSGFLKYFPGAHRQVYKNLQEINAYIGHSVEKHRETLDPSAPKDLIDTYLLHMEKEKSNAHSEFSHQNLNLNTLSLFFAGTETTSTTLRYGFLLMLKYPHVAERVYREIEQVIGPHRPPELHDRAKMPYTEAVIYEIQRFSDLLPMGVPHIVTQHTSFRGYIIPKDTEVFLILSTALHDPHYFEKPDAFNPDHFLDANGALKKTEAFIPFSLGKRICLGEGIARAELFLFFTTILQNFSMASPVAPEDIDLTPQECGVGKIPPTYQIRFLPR

Cytochrome P450 2C19 = Cytochrome P450 2C19 (Homo sapiens, UniProt P33261); assay: Inhibition of CYP2C19 in human liver microsomes using omeprazole as substrate; format: ADME, Microsome; procedure, shortened: as §1
Chain of Cytochrome P450 2C19 (P33261 whole entry): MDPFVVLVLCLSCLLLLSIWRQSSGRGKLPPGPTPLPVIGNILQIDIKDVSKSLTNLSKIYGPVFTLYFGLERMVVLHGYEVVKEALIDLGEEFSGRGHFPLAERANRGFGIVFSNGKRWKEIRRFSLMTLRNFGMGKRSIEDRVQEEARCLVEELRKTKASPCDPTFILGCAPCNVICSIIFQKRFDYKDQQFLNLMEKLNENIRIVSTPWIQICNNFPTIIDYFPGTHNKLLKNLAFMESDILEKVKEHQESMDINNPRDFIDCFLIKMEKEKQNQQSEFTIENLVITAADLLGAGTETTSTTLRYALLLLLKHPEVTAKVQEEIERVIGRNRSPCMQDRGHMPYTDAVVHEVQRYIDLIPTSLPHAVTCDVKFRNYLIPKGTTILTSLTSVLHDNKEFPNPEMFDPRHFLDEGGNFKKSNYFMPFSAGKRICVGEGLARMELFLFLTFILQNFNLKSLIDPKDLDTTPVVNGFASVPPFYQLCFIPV

Cytochrome P450 3A4 [3] = molecular target: T2, Cytochrome P450 3A4; assay: Inhibition of CYP3A4 in human liver microsomes using Omeprazole as substrate; format: ADME, Microsome; procedure, shortened: as §1
[4] = Drug metabolism in mouse liver microsome measured at 40 mins by UPLC/QE-orbitrap-MS method; format: ADME; conditions: microsomes; procedure, shortened: as §2
[5] = Clearance in C57BL6 mouse at 0.3 to 3 mg/kg, iv; format: ADME, organism-based; conditions: in vivo, dose 0.3-3 mg/kg
Procedure, shortened: (§3)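 Single iv dose of 0.3, 1 or 3 mg/kg in 0.9 % saline, three animals per dose (C57Bl6 mice, Wistar rats). Terminal cardiac-puncture blood under isoflurane at six time points. Plasma protein-precipitated and assayed by UHPLC–MS/MS (LLOQ 1 ng/mL). Parameters from non-compartmental analysis.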

Cytochrome P450 2C9 = Cytochrome P450 2C9 (Homo sapiens, UniProt P11712); assay: Inhibition of CYP2C9 in human liver microsomes using diclofenac as substrate; format: ADME, Microsome; procedure, shortened: as §1
Chain of Cytochrome P450 2C9 (P11712 whole entry): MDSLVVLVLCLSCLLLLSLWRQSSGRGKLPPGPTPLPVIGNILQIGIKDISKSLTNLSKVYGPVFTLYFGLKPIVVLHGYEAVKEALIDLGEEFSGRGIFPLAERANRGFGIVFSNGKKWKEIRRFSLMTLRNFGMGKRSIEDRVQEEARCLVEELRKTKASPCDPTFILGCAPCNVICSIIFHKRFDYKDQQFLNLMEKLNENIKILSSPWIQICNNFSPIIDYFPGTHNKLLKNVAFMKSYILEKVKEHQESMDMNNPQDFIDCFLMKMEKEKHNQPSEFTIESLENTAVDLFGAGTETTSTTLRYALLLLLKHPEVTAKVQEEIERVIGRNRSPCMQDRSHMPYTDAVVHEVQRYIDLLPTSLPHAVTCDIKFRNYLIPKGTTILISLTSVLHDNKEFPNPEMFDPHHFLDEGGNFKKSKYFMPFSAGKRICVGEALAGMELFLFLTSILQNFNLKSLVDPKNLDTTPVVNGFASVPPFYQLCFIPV

[6] = Drug metabolism in human liver microsome measured at 10 mins by UPLC/QE-orbitrap-MS method; format: ADME; conditions: microsomes; procedure, shortened: as §2
[7] = Drug metabolism in dog liver microsome measured at 60 mins by UPLC/QE-orbitrap-MS method; format: ADME, Canis lupus familiaris; conditions: microsomes, 1 h; procedure, shortened: as §2
[8] = Drug metabolism in rat liver microsome measured at 20 mins by UPLC/QE-orbitrap-MS method; format: ADME; conditions: microsomes; procedure, shortened: as §2
[9] = Drug metabolism in dog liver microsome measured at 40 mins by UPLC/QE-orbitrap-MS method; format: ADME, Canis lupus familiaris; conditions: microsomes; procedure, shortened: as §2
[10] = Drug metabolism in mouse liver microsome measured at 10 mins by UPLC/QE-orbitrap-MS method; format: ADME; conditions: microsomes; procedure, shortened: as §2
[11] = Toxicity in C57BL/6 mouse assessed as reversal of scopolamine-induced spontaneous alternation deficit at 3 mg/kg, sc incubated for 30 mins; format: organism-based; conditions: in vivo, 0.5 h
Cytochrome P450 3A4 [12] = molecular target: T2, Cytochrome P450 3A4; assay: Inhibition of CYP3A4 in human liver microsomes using Testosterone as substrate; format: ADME, Microsome; procedure, shortened: as §1
[13] = MRT in Wistar rat at 0.3 to 3 mg/kg, iv; format: ADME, organism-based; conditions: in vivo, dose 0.3-3 mg/kg; procedure, shortened: as §3
[14] = Clearance in C57BL6 mouse at 3 mg/kg, iv; format: ADME, organism-based; conditions: in vivo; procedure, shortened: as §3
[15] = Drug metabolism in rat liver microsome measured at 60 mins by UPLC/QE-orbitrap-MS method; format: ADME; conditions: microsomes, 1 h; procedure, shortened: as §2
[16] = Drug metabolism in rat liver microsome measured at 40 mins by UPLC/QE-orbitrap-MS method; format: ADME; conditions: microsomes; procedure, shortened: as §2
[17] = Toxicity in C57BL/6 mouse assessed as memory impairment at 0.3 mg/kg, ip incubated for 30 mins by novel object recognition test; format: organism-based; conditions: in vivo, 0.5 h
[18] = Toxicity in C57BL/6 mouse assessed as spontaneous locomotor activity at 10 mg/kg, ip incubated for 30 mins; format: organism-based; conditions: in vivo, 0.5 h
[19] = Drug metabolism in dog liver microsome measured at 10 mins by UPLC/QE-orbitrap-MS method; format: ADME, Canis lupus familiaris; conditions: microsomes; procedure, shortened: as §2
[20] = Drug metabolism in human liver microsome measured at 40 mins by UPLC/QE-orbitrap-MS method; format: ADME; conditions: microsomes; procedure, shortened: as §2
[21] = Volume of distribution in C57BL6 mouse at 0.3 to 3 mg/kg, iv; format: ADME, organism-based; conditions: in vivo, dose 0.3-3 mg/kg
Procedure, shortened: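 Pharmacokinetics in C57Bl6 mice given the compound iv at 0.3, 1 or 3 mg/kg in 0.9 % saline (10 mL/kg), three animals per dose. Terminal cardiac blood taken under isoflurane at six time points. Plasma analyzed by UHPLC–MS/MS (LLOQ 1 ng/mL). Parameters derived by non-compartmental analysis.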

[22] = Drug metabolism in mouse liver microsome measured at 20 mins by UPLC/QE-orbitrap-MS method; format: ADME; conditions: microsomes; procedure, shortened: as §2
[23] = Half life in C57BL6 mouse at 0.3 to 3 mg/kg, iv; format: ADME, organism-based; conditions: in vivo, dose 0.3-3 mg/kg; procedure, shortened: as §3

With `COc1cc(N)c(F)cc1C(=O)CCC1CCN(CC2CCCCC2)CC1.O=C(O)/C=C/C(=O)O` the pIC50 (Cytochrome P450 1A2) was 4.08, the Drug metabolism [1] was 78% and the pIC50 (Cytochrome P450 3A4 [2]) was 4.64. The pIC50 (Cytochrome P450 2B6) was 4.02, the pIC50 (Cytochrome P450 2C19) was 5.14 and the pIC50 (Cytochrome P450 3A4 [3]) was 5.27. The Drug metabolism [4] was 25%, the clearance [5] was 35.5 mL/min/kg and the pIC50 (Cytochrome P450 2C9) was < 4.00. For the same compound, the Drug metabolism [6] was 89%, the Drug metabolism [7] was 29% and the Drug metabolism [8] was 10%. For the same compound, the Drug metabolism [9] was 40%, the Drug metabolism [10] was 63% and the Activity [11] was “Non-toxic”. For the same compound, the pIC50 (Cytochrome P450 3A4 [12]) was 5.10, the MRT [13] was 69 min and the clearance [14] was 191 mL/min/kg. The Drug metabolism [15] was 6%, the Drug metabolism [16] was 6% and the Activity [17] was “Non-toxic”. For the same compound, the Activity [18] was “Non-toxic”, the Drug metabolism [19] was 77% and the Drug metabolism [20] was 63%. It also gave a Vd [21] of 3.6 L/kg, a Drug metabolism [22] of 44% and a half-life [23] of 47.8 min.
